Bioassay records as filed in PubChem.
CYP2C19 activ = cytochrome P450 2C19 (human) activation; recombinant CYP2C19, luciferin-H EGE luminescence; active compounds read high; 0 = fully inhibited enzyme, 1 = untreated enzyme; P33261; activation factor at 5 µM; 96,000 tested, under 10 active;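 active means activation factor of at least 2 at 5 µM in the primary screen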;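 further: 0 = wells with 2.5 mM tranylcypromine and 1 = vehicle-only wells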
Target sequence (P33261 whole entry, looked up): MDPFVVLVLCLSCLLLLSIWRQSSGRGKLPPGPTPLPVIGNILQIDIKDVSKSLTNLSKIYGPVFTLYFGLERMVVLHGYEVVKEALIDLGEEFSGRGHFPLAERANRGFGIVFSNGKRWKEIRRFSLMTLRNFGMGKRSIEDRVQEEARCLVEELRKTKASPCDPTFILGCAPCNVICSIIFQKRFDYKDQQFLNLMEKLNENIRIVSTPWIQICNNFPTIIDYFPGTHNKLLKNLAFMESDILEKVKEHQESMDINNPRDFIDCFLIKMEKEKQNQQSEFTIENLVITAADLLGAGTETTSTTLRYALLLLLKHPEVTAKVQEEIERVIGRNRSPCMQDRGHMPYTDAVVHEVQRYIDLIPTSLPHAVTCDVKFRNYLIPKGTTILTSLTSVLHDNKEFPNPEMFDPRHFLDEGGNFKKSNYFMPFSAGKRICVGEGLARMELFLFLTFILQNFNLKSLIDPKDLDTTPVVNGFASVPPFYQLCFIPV
CYP2C19 inh = human CYP2C19 inhibition. CYP2C19 Supersomes, luciferin-H EGE luminescence, 30 min. inhibition, % at 5 µM. 96,000 tested, 21% active. AID 778;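 active means CYP2C19 inhibition above a set limit at 5 µM in the primary screen, cut at about 50% in these data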;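 further: plate controls were negative control wells for no effect and 2.5 mM tranylcypromine positive control for full effect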
Ecoli WT expand = blocks growth of wild type E. coli BW25113; 98,000 tested, 0.15% active; growth inhibition, % at 100 µM; OD600 absorbance;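 active means growth inhibition above about 50% at one test dose, limit read from the data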;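 further: growth measured after 20 h incubation at 37 °C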
CYP2C9 activ = CYP2C9 (human) activation. 96,000 tested, 1.4% active. activation factor at 5 µM. P11712. AID 1024. recombinant CYP2C9, luciferin-H conversion, luminescence; active compounds read high; factor 1 = untreated enzyme, 0 = blocked;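 active means activation factor of 2 or more for CYP2C9 at a 5 µM dose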;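 further: 0 = sulfaphenazole-blocked wells and 1 = vehicle-only wells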
CYP2C9 inh = blocks human cytochrome P450 2C9 | AID 777 | CYP2C9 Supersomes, luciferin-H conversion, luminescence | P11712 | 96,000 tested, 20% active | inhibition, % at 5 µM;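 active means blocking of liver enzyme CYP2C9 beyond about 50% at 5 µM, limit read from the data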
Ecoli tolC = blocks growth of E. coli BW25113 tolC mutant | OD615 | growth inhibition, % at 10 µM (by protocol) | 65,000 tested, 2.2% active | AID 573;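 active means growth inhibition at or above a cutoff equal to the mean over every tested compound plus 3 SD, cut at about 60% in these data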;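 further: growth measured after 20 h incubation at 37 °C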
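Material: E. coli BW25113 ΔtolC::kan, tolC deletion mutant strain. Measure: percent growth inhibition. Schedule: 37 °C, 20 h exposure. Doses: single-point testing at 10 µM. Signal: A615 absorbance measurement. Buffer or medium: kanamycin-containing LB broth (50 µg/mL).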
An asterisk follows results filed as active; / = not tested or not shown. Most compounds without a hit are left out; they make up all but 29% or so of the library.

SMILES	CYP2C19 activ	CYP2C19 inh	Ecoli WT expand	CYP2C9 activ	CYP2C9 inh	Ecoli tolC
CN(CC(=O)N1CCCCC1)S(=O)(=O)c1cccc2cccnc12	1	3	6	2.1*	-105	-21
Cc1cc2c(c(=O)n1Cc1ccc3c(c1)OCO3)C(c1cccnc1)C(C#N)=C(N)O2 (stereo unspecified)	0.7	28	-9	0.5	52*	-4
Cc1conc1NC(c1cccs1)c1ccc2cccnc2c1O (stereo unspecified)	1.1	-6	40	1	1	0
N#CC1=C(N)OC2=C(C(=O)CCC2)C12CCC1(CC2)OCCO1	0.9	5	-1	1	1	-18
CCOC(=O)C(C)Oc1ccc2c(C)cc(=O)oc2c1C(C)=O (stereo unspecified)	0.4	58*	-1	0.9	7	9
CSCC[C@H](NC(=O)OC(C)(C)C)c1nnc(SCc2ccc(F)cc2)o1	0.1	88*	-7	0.2	78*	53
CS(=O)(=O)Nc1ccccc1C(=O)c1ccccc1	0.4	61*	2	1.2	-19	-4
COc1ccc(OC)c(N2C(=O)CC(C(C)c3ccccc3)C2=O)c1 (stereo unspecified)	0.3	66*	-7	0.8	19	3
CCc1ccccc1NS(=O)(=O)c1cc(C)ccc1OC	0.2	84*	2	0.5	54*	3
CCNC(=S)N(Cc1ccc2c(c1)OCO2)C1CC(=O)N(c2ccc(F)cc2)C1=O (stereo unspecified)	0.1	94*	3	0.3	71*	/
CCOC(=O)c1ccc2[nH]c3c(c2c1)CCCCC3=O	/	/	3	/	/	6
COc1ccc(OC)c(N=c2oc3c(OC)cccc3cc2C(=O)NCc2ccco2)c1	0.6	45	/	0.5	50*	-5
CCNC(=O)Nn1c(-c2ccccc2)nc2ccccc2c1=O	1.1	-14	6	1.1	-7	/
CC(=O)Nc1ccc(S(=O)(=O)N2CCN(Cc3ccccn3)CC2)cc1	0.9	10	12	0.8	23	/
CN1CC(=O)N(CC(=O)Nc2ccc(F)cc2)c2ccccc2C1=O	1	4	3	1	4	-11
C=CCOc1ccccc1C1NC(=O)NC(C)=C1C(=O)NCc1ccccc1 (stereo unspecified)	0.8	18	7	0.6	41	/
CC(Oc1ccc(Cl)cc1Cl)C(=O)Nc1ccc(S(=O)(=O)Nc2cnc3ccccc3n2)cc1 (stereo unspecified)	0.9	14	8	0	100*	/
CN(C)c1ccc(C(C(=O)NC(C)(C)C)N(C(=O)c2csnn2)C2CC2)cc1 (stereo unspecified)	0.6	37	-1	0.9	5	31
CCOC(=O)c1cnn2c(C(F)(F)F)cc(-c3ccccc3)nc12	0.7	28	1	0.5	54*	0
O=C1C2C3C=CC(C3)C2C(=O)N1c1ccc2c(c1)OCO2 (stereo unspecified)	0.9	8	3	1.1	-8	-10
O=c1c2ccccc2sn1-c1cc(S(=O)(=O)N2CCOCC2)ccc1N1CCCC1	0.6	44	0	0.2	79*	/
COc1cccc(NC(=O)CCN2CCN(C)CC2)c1	0.9	11	-3	1.1	-14	-7
CCOC(=O)CN1C(=O)c2ccccc2C1=O	1.2	-18	4	1.2	-18	-10
Cc1cccc(-c2nsc(SCC(=O)Nc3nccs3)n2)c1	0.6	36	-8	0.5	48	-10
O=C(Cn1c(=O)oc2ccccc21)NC(=O)NCc1ccco1	0.3	65*	8	0.7	29	-25
SMILES	CYP2C19 activ	CYP2C19 inh	Ecoli WT expand	CYP2C9 activ	CYP2C9 inh	Ecoli tolC
CCOc1ccc(C(=O)NCC2CCCO2)cc1 (stereo unspecified)	1.1	-8	4	1.1	-5	-3
FC(F)(F)c1cc(-c2ccccc2)nc(N2CCCCC2)n1	1	-2	6	1.1	-11	-7
CC(=O)c1ccc(NC(=O)Oc2ccccc2)cc1	0.5	54*	-3	0.6	39	/
CN(C)c1ccc(C(=O)n2nnc3ccccc32)cc1	1.3	-26	-8	1.1	-12	/
Cc1cc(NC(=O)CSc2nc3c(sc4ccccc43)c(=O)n2CCCN2CCOCC2)n[nH]1	0.5	52*	-8	0.8	20	/
Cc1ccccc1NC(=O)Cc1nc(CSc2nnc(-c3ccc4c(c3)OCO4)o2)cs1	0.4	63*	-8	1.1	-8	/
CCOC(=O)c1c(-c2cccs2)csc1NC(=O)C(C)(C)C	1.1	-13	4	0.6	43	/
CC(C)(C)NC(=O)C(=O)NNC(=O)c1ccccc1	1.1	-6	1	0.8	15	/
CCc1ccc(NC(=O)CSc2nc3cc(C(=O)OC)ccc3c(=O)n2Cc2ccco2)cc1	1.1	-8	-4	0.9	10	-6
CCOC(=O)C1=C(C)N(C)C(=O)NC1c1c(C)nn(-c2ccc(C)cc2)c1Cl (stereo unspecified)	0.2	83*	-7	0.3	74*	/
Cc1ccc2cc(C)c(N3CCN(c4ccccn4)CC3)nc2c1	0.2	77*	-21	0.3	70*	26
CC1(C)CC(=O)C2=C(C1)Nc1cc3c(cc1C2c1ccc2c(c1)OCO2)OCO3 (stereo unspecified)	0.5	48	-9	0.2	76*	/
CC(=O)c1cc2c(cc1NC(=O)CN1CCN(c3ccc(F)cc3)CC1)OCO2	1	0	-5	0.6	40	5
CN(Cc1nc(-c2ccncc2)no1)S(=O)(=O)c1ccccc1	0	99*	4	0.3	72*	-5
COc1ccc(C)cc1NC(=O)CSc1nnc(-c2ccccn2)n1Cc1ccco1	0.6	45	-9	0.6	41	24
CCc1ccc2oc(=O)cc(CN3CCN(CCO)CC3)c2c1	0.8	16	5	0.9	13	-12
Cc1ccc(NC(=O)CCNS(=O)(=O)c2cccc3nonc23)cc1	0.6	41	31	0.7	26	25
O=C(CN1C(=O)C2CC=C(Cl)CC2C1=O)NCc1ccccc1 (stereo unspecified)	0.9	6	5	0.9	15	20
CCCCS/C(N)=N/N=C/c1ccccc1O	0.1	88*	6	0.2	82*	/
O=C(O)c1cccc(NCc2ccncc2)c1	0.9	7	-1	0.8	23	/
CC1=C(C(=O)Nc2ccccc2)C(c2ccc(C)o2)n2c(s/c(=C/c3ccccc3)c2=O)=N1 (stereo unspecified)	0.3	72*	-12	0.1	87*	/
COc1c(F)c(F)c(C(=O)O)c(Nc2ccccc2)c1F	0.9	14	-8	1	0	/
Cc1nc(N2CCOCC2)c(C#N)c(C)c1Br	0.4	56*	0	0.8	20	/
C=C(C)c1nc2cc(OC)c(OC)cc2c(=O)o1	0.9	9	5	0.8	24	/
O=C(NCc1ccncc1)c1c(F)c(F)c(F)c(F)c1F	0.8	24	0	0.3	67*	-4
O=C(O)CSc1nnnn1-c1ccccc1	0.9	6	3	1	3	/
CN(CC(=O)NCC1CCCO1)S(=O)(=O)c1cc(Cl)ccc1Cl (stereo unspecified)	0.4	64*	9	3.2*	-221	-13
COc1ccc(-n2c(Cc3cccn3C)nnc2SCC(=O)Nc2ccc3c(c2)OCO3)cc1	1	3	-1	0.9	10	18
